Data set [1] can be described thus: Cytotoxicity against HSF cells assessed as growth inhibition at 100 ug/mL incubated for 48 hrs by SRB assay relative to control. The data set is classed as toxicity, cell-based. As to conditions: human, at 100 µg/mL, read-out: GI. In short, it runs like this: (§1)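 SRB assay: cells seeded at 3×10^3/well, allowed 24 h to attach, then exposed to 100 µg/mL for 48 h, three wells per concentration, DMSO 1% v/v vehicle control. Cells fixed with 20% trichloroacetic acid and stained with 0.4% SRB, then OD read at 570 nm. Survival fraction taken as treated OD/control OD.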
On the technique in general: The SRB assay estimates cell density from bound dye.

Data set [2] deals with A-375. The data set is described as follows: Antiproliferative activity against human A-375 cells assessed as growth inhibition at 100 ug/mL incubated for 48 hrs by SRB assay relative to control. The data set is classed as functional. The note with it: read-out: GI. In outline:
as §1

The next data set has as its system Huh-7. The data set is described as follows: Antiproliferative activity against human Huh-7 cells assessed as growth inhibition at 100 ug/mL incubated for 48 hrs by SRB assay relative to control. As to conditions: read-out: GI. Format: functional. In short, it runs like this: as §1
The test system of a further data set is MDA-MB-468. The data set is described as follows: Antiproliferative activity against human MDA-MB-468 cells assessed as growth inhibition at 100 ug/mL incubated for 48 hrs by SRB assay relative to control. Format: functional. The note with it: read-out: GI. In short, it runs like this: as §1
The next data set deals with Caco-2. Put plainly: Antiproliferative activity against human Caco-2 cells assessed as growth inhibition at 100 ug/mL incubated for 48 hrs by SRB assay relative to control. The note with it: read-out: GI. Format: functional. In short, it runs like this:
as §1

A further data set deals with FaDu. The data set is described as follows: Antiproliferative activity against human FaDu cells assessed as growth inhibition at 100 ug/mL incubated for 48 hrs by SRB assay relative to control. Format: functional. As to conditions: read-out: GI. In short, it runs like this: as §1
The test system of the next data set is MG-63. The data set is described as follows: Antiproliferative activity against human MG-63 cells assessed as growth inhibition at 100 ug/mL incubated for 48 hrs by SRB assay relative to control. Format: functional. As to conditions: read-out: GI. In outline:
as §1

The next data set relates to HeLa. Put plainly: Antiproliferative activity against human HeLa cells assessed as growth inhibition at 100 ug/mL incubated for 48 hrs by SRB assay relative to control. The data set is classed as functional. The note with it: read-out: GI. In outline: as §1
A further data set deals with MCF7. The data set is described as follows: Antiproliferative activity against human MCF7 cells assessed as growth inhibition at 100 ug/mL incubated for 48 hrs by SRB assay relative to control. As to conditions: read-out: GI. Format: functional. In outline:
as §1

Data set [3] deals with HCT-116. Put plainly: Antiproliferative activity against human HCT-116 cells assessed as growth inhibition at 100 ug/mL incubated for 48 hrs by SRB assay relative to control. The data set is classed as functional. The note with it: read-out: GI. In short, it runs like this:
as §1

Data set [4] relates to HepG2. Put plainly: Antiproliferative activity against human HepG2 cells assessed as growth inhibition at 100 ug/mL incubated for 48 hrs by SRB assay relative to control. The data set is classed as functional. The note with it: read-out: GI. In short, it runs like this: as §1
Data set [5] is described as follows: Antiproliferative activity against human HNO 97 cell line assessed as growth inhibition at 100 ug/mL incubated for 48 hrs by SRB assay relative to control. As to conditions: read-out: GI. Format: functional. In short, it runs like this:
as §1

Data set [6] can be described thus: Cytotoxicity against human oral epithelial cells (OEC) assessed as growth inhibition at 100 ug/mL incubated for 48 hrs by SRB assay relative to control. As to conditions: at 100 µg/mL, read-out: GI. The data set is classed as toxicity, cell-based, Oral epithelial cell. In outline:
as §1

A short description of data set [7]: Cytotoxicity against human HNO 97 cell line assessed as inhibition of cell growth incubated for 48 hrs by SRB assay. Format: functional, cell-based. The note with it: HNO 97, 48 h. In short, it runs like this:
(§2)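 Cells plated at 3×10^3/well and left 24 h to attach. Treated at 12.5, 25, 50 and 62.5 µg/mL for 48 h, three wells per concentration, with DMSO (1% v/v) vehicle control. Fixed with 20% TCA, stained with 0.4% SRB, OD read at 570 nm. Survival fraction = treated OD/control OD. IC50 from sigmoidal dose-response curve fitting.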

For data set [8], the system named is HCT-116. The data set is described as follows: Cytotoxicity against human HCT-116 cells assessed as inhibition of cell growth incubated for 48 hrs by SRB assay. The data set is classed as functional, cell-based. As to conditions: HCT-116, 48 h. In outline: as §2
In data set [9] the test system is A-375. Put plainly: Cytotoxicity against human A-375 cells assessed as inhibition of cell growth incubated for 48 hrs by SRB assay. The data set is classed as functional, cell-based. As to conditions: A-375, 48 h. In short, it runs like this:
as §2

The test system of data set [10] is HepG2. The data set is described as follows: Cytotoxicity against human HepG2 cells assessed as inhibition of cell growth incubated for 48 hrs by SRB assay. Format: functional, cell-based. The note with it: HepG2, 48 h. In short, it runs like this: as §2
For data set [11], the system named is A-375. The data set is described as follows: Induction of apoptosis in human A-375 cells assessed as upregulation of caspase 3 expression by measuring fold change at 5.04 microg/ml incubated for 1 hrs by ELISA. Format: functional. The note with it: dose 5.04 µg/ml. In outline:
(§3)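 Sandwich ELISA with plate precoated with capture antibody for each of caspase-3, -8, -9, CDK2, CDK4 and CDK6. Samples and a 7-point standard incubated 1 h at 37 °C, then biotinylated antibody 1 h, avidin-HRP 30 min and TMB 10-20 min. Reaction stopped with sulphuric acid and read at 450 nm. Duplicate readings, zero standard subtracted, amounts taken from the standard curve.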

Data set [12] has as its system A-375. Put plainly: Induction of apoptosis in human A-375 cells assessed as upregulation of caspase 8 expression by measuring fold change at 5.04 microg/ml incubated for 1 hrs by ELISA. The note with it: dose 5.04 µg/ml. Format: functional. In short, it runs like this:
as §3
(In general: ELISA stands for enzyme-linked immunosorbent assay.)

The test system of data set [13] is A-375. The data set is described as follows: Induction of apoptosis in human A-375 cells assessed as upregulation of caspase 9 expression by measuring fold change at 5.04 microg/ml incubated for 1 hrs by ELISA. Format: functional. The note with it: dose 5.04 µg/ml. In outline: as §3
Data set [14] concerns A-375. The data set is described as follows: Induction of apoptosis in human A-375 cells assessed as downregulation of CDK2 expression by measuring fold change at 5.04 microg/ml incubated for 1 hrs by ELISA. Format: functional. The note with it: dose 5.04 µg/ml. In outline: as §3
Data set [15] concerns A-375. Put plainly: Induction of apoptosis in human A-375 cells assessed as downregulation of CDK4 expression by measuring fold change at 5.04 microg/ml incubated for 1 hrs by ELISA. The data set is classed as functional. The note with it: dose 5.04 µg/ml. In short, it runs like this:
as §3

The subject of data set [16] is A-375. Put plainly: Induction of apoptosis in human A-375 cells assessed as downregulation of CDK6 expression by measuring fold change at 5.04 microg/ml incubated for 1 hrs by ELISA. Format: functional. The note with it: dose 5.04 µg/ml. In short, it runs like this: as §3
Data set [17] concerns the target Epidermal growth factor receptor (Homo sapiens) (UniProt P00533). Put plainly: Inhibition of EGFR in human A-375 cells assessed as protein concentration incubated for 1 hrs by ELISA (reference value: 8.91 ng/ml). Format: cell-based. In outline:
(§4)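 Human EGFR or telomerase measured by sandwich ELISA. Samples and standards incubated 90 min at 37 °C, then biotinylated detection antibody 1 h, avidin-HRP 30 min and substrate about 15 min, all at 37 °C. Reaction stopped and OD read at 450 nm. Concentration taken from the standard curve.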

In data set [18] the target is Telomerase reverse transcriptase (Homo sapiens) (UniProt O14746). The data set is described as follows: Inhibition of telomerase in human A-375 cells assessed as protein concentration incubated for 1 hrs by ELISA (reference value: 3.56 ng/ml). Format: cell-based. In short, it runs like this:
as §4

Data set [19] deals with Epidermal growth factor receptor (Homo sapiens) (UniProt P00533). Put plainly: Inhibition of EGFR in human A-375 cells assessed as downregulation of EGFR concentration by measuring fold change incubated for 1 hrs by ELISA. The data set is classed as cell-based. In short, it runs like this:
as §4

Data set [20] concerns the target Telomerase reverse transcriptase (Homo sapiens) (UniProt O14746). The data set is described as follows: Inhibition of telomerase in human A-375 cells assessed as downregulation of telomerase concentration by measuring fold change incubated for 1 hrs by ELISA. The data set is classed as cell-based. In outline: as §4
The subject of data set [21] is A-375. Put plainly: Cell cycle arrest in human A-375 cells assessed as increase in accumulation of cells at G0/G1 phase at 3.1 microM incubated for 48 hrs by PI staining based flow cytometry analysis (reference value: 17.29 %). (In general: A flow cytometer gives signals particle by particle.)

The record followed here is ChEMBL document CHEMBL6182834, “Dual EGFR and telomerase inhibitory potential of new triazole tethered Schiff bases endowed with apoptosis: design, synthesis, and biological assessments” (RSC Med Chem, 2025).

Each structure is given as a SMILES string.

Sequence of Telomerase reverse transcriptase (Homo sapiens) (O14746 whole entry): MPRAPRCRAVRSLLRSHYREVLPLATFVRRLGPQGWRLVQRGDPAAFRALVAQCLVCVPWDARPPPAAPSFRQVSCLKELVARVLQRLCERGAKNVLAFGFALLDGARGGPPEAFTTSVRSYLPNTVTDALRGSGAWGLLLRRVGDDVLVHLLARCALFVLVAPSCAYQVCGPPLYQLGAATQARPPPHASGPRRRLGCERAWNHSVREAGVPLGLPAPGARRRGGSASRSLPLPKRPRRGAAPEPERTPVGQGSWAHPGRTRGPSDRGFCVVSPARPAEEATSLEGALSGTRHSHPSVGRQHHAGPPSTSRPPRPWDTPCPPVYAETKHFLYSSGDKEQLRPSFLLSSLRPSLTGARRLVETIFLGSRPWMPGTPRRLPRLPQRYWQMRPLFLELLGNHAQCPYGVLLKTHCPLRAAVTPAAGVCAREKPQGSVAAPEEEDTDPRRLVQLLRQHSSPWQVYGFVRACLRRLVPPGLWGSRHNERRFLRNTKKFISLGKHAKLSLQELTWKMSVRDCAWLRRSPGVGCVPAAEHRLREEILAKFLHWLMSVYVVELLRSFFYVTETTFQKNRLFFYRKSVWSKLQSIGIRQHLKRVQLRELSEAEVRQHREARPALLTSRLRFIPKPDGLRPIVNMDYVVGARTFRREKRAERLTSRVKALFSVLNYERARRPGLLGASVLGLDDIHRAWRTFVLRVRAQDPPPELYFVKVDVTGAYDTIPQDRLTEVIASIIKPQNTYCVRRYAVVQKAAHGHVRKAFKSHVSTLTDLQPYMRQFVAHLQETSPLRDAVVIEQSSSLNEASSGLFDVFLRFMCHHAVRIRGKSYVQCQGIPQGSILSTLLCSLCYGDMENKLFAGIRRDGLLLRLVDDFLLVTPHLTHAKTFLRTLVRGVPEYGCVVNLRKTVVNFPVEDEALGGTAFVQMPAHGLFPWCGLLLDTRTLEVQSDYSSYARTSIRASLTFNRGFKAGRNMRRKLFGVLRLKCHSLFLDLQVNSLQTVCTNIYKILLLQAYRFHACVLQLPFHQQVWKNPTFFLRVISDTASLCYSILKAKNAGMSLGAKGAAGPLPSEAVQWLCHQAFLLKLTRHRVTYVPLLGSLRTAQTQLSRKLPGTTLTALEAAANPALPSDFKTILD
Sequence of Epidermal growth factor receptor (Homo sapiens) (P00533 whole entry): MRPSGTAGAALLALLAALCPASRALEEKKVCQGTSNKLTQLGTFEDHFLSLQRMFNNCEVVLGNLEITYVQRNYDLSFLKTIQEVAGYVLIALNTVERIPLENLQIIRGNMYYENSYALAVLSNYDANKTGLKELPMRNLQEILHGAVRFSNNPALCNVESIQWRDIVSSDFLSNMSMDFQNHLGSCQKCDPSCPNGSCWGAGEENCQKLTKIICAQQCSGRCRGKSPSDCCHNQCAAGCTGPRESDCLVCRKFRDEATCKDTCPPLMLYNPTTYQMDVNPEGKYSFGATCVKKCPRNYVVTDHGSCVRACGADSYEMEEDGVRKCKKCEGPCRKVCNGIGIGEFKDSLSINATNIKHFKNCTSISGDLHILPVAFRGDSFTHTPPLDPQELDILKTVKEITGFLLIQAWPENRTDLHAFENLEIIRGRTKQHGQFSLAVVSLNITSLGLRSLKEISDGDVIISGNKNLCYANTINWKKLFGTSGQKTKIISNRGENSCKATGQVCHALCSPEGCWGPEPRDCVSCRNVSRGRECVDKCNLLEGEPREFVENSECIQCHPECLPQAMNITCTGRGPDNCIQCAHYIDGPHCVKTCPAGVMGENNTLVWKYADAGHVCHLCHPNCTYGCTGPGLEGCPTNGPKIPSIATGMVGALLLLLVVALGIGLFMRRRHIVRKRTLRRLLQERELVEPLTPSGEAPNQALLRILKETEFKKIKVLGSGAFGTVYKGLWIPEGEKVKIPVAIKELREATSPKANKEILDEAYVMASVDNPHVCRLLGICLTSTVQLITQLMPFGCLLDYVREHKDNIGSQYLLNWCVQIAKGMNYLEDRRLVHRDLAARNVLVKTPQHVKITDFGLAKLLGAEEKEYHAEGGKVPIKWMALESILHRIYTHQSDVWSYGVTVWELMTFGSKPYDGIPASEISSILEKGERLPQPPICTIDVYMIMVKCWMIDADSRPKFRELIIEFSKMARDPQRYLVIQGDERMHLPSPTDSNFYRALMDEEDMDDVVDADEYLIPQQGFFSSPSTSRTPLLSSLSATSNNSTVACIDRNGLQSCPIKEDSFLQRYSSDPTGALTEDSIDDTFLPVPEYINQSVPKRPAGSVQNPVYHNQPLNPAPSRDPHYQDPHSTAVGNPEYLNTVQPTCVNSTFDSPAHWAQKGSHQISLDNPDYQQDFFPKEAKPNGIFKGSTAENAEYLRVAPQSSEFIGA

Take `COc1cccc(/C=N/NC(=O)c2nnn(-c3ccc(Cl)cc3)c2C)c1OC`: the values for the inhibition at 48 h, 100 ug/mL in data set [1] and in data set [6] were 25% and 37%, respectively. In addition, the inhibition of growth at 100 µg/mL with A-375 [2] is 85%; with Huh-7, 62%; with MDA-MB-468 it was 69%; in the data set with Caco-2 it was 55%; in the data set with FaDu it was 76%; in the data set on MG-63, 65%. Besides, the inhibition of growth at 100 µg/mL was 63% in the data set on HeLa; 70% in the data set with MCF7; 82% with HCT-116 [3]; 80% in the data set with HepG2 [4]; 72% in data set [5]. Moreover, the IC50 in data set [7] was found to be 13.3 µM; in the data set on HCT-116 [8], 13.3 µM; in the data set on A-375 [9], 12.6 µM; with HepG2 [10], 31.2 µM. Also, the “fold change (FC)” value in the data set on A-375 [11] came out at 1.35; with A-375 [12], 1.55; in the data set on A-375 [13], 1.51; in the data set on A-375 [14], 2.91; in the data set on A-375 [15], 2.01; with A-375 [16], 9.15. Also, the fold change (FC) came out at 2.58 in data set [19] and 2.72 in data set [20]. Further, the Activity came to 3.45 ng/mL in [17], 1.31 ng/mL in [18] and 78.39% with A-375 [21].

Consider `COc1cccc2c1C(=O)c1c(O)c3c(c(O)c1C2=O)C[C@@](O)(C(=O)CO)C[C@@H]3O[C@H]1C[C@H](N)[C@H](O)[C@H](C)O1` [DOXORUBICIN], for which the inhibition at 48 h, 100 ug/mL in data set [1] stood at 42%; in data set [6] it was 41%. Further, the inhibition of growth at 100 µg/mL with A-375 [2] stood at 52%; in the data set on Huh-7 it was 63%; in the data set with MDA-MB-468 it was 73%; with Caco-2 it was 71%; in the data set with FaDu, 61%; with MG-63, 51%. Moreover, the inhibition of growth at 100 µg/mL in the data set with HeLa turned out to be 76%; in the data set on MCF7, 69%; in the data set on HCT-116 [3], 76%; in the data set with HepG2 [4] it was 72%; in data set [5] it was 59%. Moreover, the IC50 in [7] came to 9.01 µM; with HCT-116 [8], 10.5 µM; in the data set on A-375 [9] it was 14.5 µM; in the data set with HepG2 [10], 11 µM.

Regarding `COc1cc(/C=N/NC(=O)c2nnn(-c3ccc(F)cc3)c2C)cc(OC)c1OC`, the figures for the inhibition at 48 h, 100 ug/mL in [1] and in data set [6] were 38% and 32%, respectively. In addition, the inhibition of growth at 100 µg/mL was determined as 85% with A-375 [2]; 75% with Huh-7; 72% with MDA-MB-468; 58% in the data set with Caco-2; 72% with FaDu; 63% with MG-63. Moreover, the inhibition of growth at 100 µg/mL in the data set on HeLa is 56%; in the data set on MCF7 it was 68%; with HCT-116 [3], 73%; in the data set with HepG2 [4], 79%; in [5], 79%. The IC50 in data set [7] was determined as 15.7 µM; in the data set with HCT-116 [8], 18.8 µM; in the data set on A-375 [9], 13.2 µM; in the data set with HepG2 [10] it was 35.7 µM.

Usually IC50 stands for the concentration that gives 50% inhibition.
